Source: ChEMBL document CHEMBL2040780, “Antiarrhythmic properties of phenylpiperazine derivatives of phenytoin with α₁-adrenoceptor affinities” (Bioorg Med Chem, 2012)
Activity calls are given as the source filed them. The rule behind the calls is not given here.

Assays:
Rattus norvegicus [1] = assay: Cardiotoxicity in Wistar rat assessed as effect on Q-T interval at 5 mg/kg, iv after 5 mins; assay type: toxicity, organism-based; parameters: dose 5 mg/kg, route intravenous; conditions: in vivo
Outline: (§1)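 Male Wistar rats (180–250 g), anaesthetised with thiopental 60 mg/kg ip. Compound given iv in water at 10 mg/kg, or at a lower starting dose of 5 or 2.5 mg/kg. Standard lead II ECG recorded at 50 mm/s just before dosing and at 1, 5 and 15 min after. Heart rate and P–Q, Q–T and QRS intervals were read. n=6 per group, mean ± SEM, one-way ANOVA.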

Rattus norvegicus [2] = assay: Antiarrhythmic activity in Wistar rat assessed as effect on heart beat at 5 mg/kg, iv after 5 mins; assay type: functional; outline: as §1
Rattus norvegicus [3] = assay: Cardiotoxicity in Wistar rat assessed as effect on P-Q interval at 5 mg/kg, iv after 5 mins; assay type: toxicity, organism-based; parameters: dose 5 mg/kg, route intravenous; conditions: in vivo; outline: as §1
Rattus norvegicus [4] = assay: Hypotensive activity in normotensive Wistar rat assessed as decrease in systolic blood pressure at 2.5 to 10 mg/kg, iv after 1 min measured up to 60 mins; assay type: organism-based, Artery; parameters: dose 2.5-10 mg/kg, route intravenous; conditions: in vivo
Outline: (§2)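 Right carotid artery cannulated with heparin-saline-filled tubing for blood pressure recording. After 5 min stabilisation, compound injected iv into the caudal vein (2.5–10 mg/kg, 1 ml/kg). Systolic and diastolic pressure followed for 60 min. n=6 per group, mean ± SEM, one-way ANOVA.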

Rattus norvegicus [5] = assay: Hypotensive activity in normotensive Wistar rat assessed as decrease in diastolic blood pressure at 2.5 to 10 mg/kg, iv at 1 min; assay type: organism-based, Artery; parameters: dose 2.5-10 mg/kg, route intravenous; conditions: in vivo; outline: as §2
Rattus norvegicus [6] = assay: Cardiotoxicity in Wistar rat assessed as effect on Q-T interval at 5 mg/kg, iv after 15 mins; assay type: toxicity, organism-based; parameters: dose 5 mg/kg, route intravenous; conditions: in vivo, 0.25 h; outline: as §1
Rattus norvegicus [7] = assay: Antiarrhythmic activity in Wistar rat assessed as effect on heart beat at 5 mg/kg, iv after 1 min; assay type: functional; outline: as §1
Rattus norvegicus [8] = assay: Cardiotoxicity in Wistar rat assessed as effect on Q-T interval at 5 mg/kg, iv after 1 min; assay type: toxicity, organism-based; parameters: dose 5 mg/kg, route intravenous; conditions: in vivo; outline: as §1
Rattus norvegicus [9] = assay: Cardiotoxicity in Wistar rat assessed as effect on P-Q interval at 5 mg/kg, iv after 1 min; assay type: toxicity, organism-based; parameters: dose 5 mg/kg, route intravenous; conditions: in vivo; outline: as §1
Rattus norvegicus [10] = assay: Cardiotoxicity in Wistar rat assessed as effect on QRS interval at 5 mg/kg, iv after 15 mins; assay type: toxicity, organism-based; parameters: dose 5 mg/kg, route intravenous; conditions: in vivo, 0.25 h; outline: as §1
Rattus norvegicus [11] = assay: Hypotensive activity in normotensive Wistar rat assessed as decrease in systolic blood pressure at 2.5 to 10 mg/kg, iv at 1 min; assay type: organism-based, Artery; parameters: dose 2.5-10 mg/kg, route intravenous; conditions: in vivo; outline: as §2
Rattus norvegicus [12] = assay: Cardiotoxicity in Wistar rat assessed as effect on P-Q interval at 5 mg/kg, iv after 15 mins; assay type: toxicity, organism-based; parameters: dose 5 mg/kg, route intravenous; conditions: in vivo, 0.25 h; outline: as §1
Rattus norvegicus [13] = assay: Hypotensive activity in normotensive Wistar rat assessed as decrease in diastolic blood pressure at 2.5 to 10 mg/kg, iv after 1 min measured up to 60 mins; assay type: organism-based, Artery; parameters: dose 2.5-10 mg/kg, route intravenous; conditions: in vivo; outline: as §2
Rattus norvegicus [14] = assay: Cardiotoxicity in Wistar rat assessed as effect on QRS interval at 5 mg/kg, iv after 5 mins; assay type: toxicity, organism-based; parameters: dose 5 mg/kg, route intravenous; conditions: in vivo; outline: as §1
Rattus norvegicus [15] = assay: Antiarrhythmic activity in Wistar rat assessed as effect on heart beat at 5 mg/kg, iv after 15 mins; assay type: functional; outline: as §1
Rattus norvegicus [16] = assay: Cardiotoxicity in Wistar rat assessed as effect on QRS interval at 5 mg/kg, iv after 1 min; assay type: toxicity, organism-based; parameters: dose 5 mg/kg, route intravenous; conditions: in vivo; outline: as §1
Rattus norvegicus [17] = assay: Antiarrhythmic activity in iv dosed Wistar rat assessed as protection against adrenaline-induced bigeminy administered 15 mins prior to adrenaline-challenge; assay type: functional, organism-based; conditions: Heart
Outline: (§3)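 Szekeres model in male Wistar rats anaesthetised with thiopental (60 mg/kg ip). Test compound given iv in water (2.5–10 mg/kg) 15 min before adrenaline 20 µg/kg iv. Scored for extrasystoles, bigeminy and mortality; activity means no premature beats and inhibited arrhythmia versus controls.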

Rattus norvegicus [18] = assay: Antiarrhythmic activity in iv dosed Wistar rat assessed as protection against adrenaline-induced extrasystoles administered 15 mins prior to adrenaline-challenge; assay type: functional, organism-based; conditions: Heart; outline: as §3
[19] = target: T1, Adrenergic receptor alpha-1 (Rattus norvegicus, UniProt P15823+P23944+P43140); assay: Displacement of [3H]prazosin from alpha1 adrenoceptor in rat cerebral cortex after 30 mins by microbeta scintillation counting; assay type: tissue-based
T1 sequence (P15823 whole entry): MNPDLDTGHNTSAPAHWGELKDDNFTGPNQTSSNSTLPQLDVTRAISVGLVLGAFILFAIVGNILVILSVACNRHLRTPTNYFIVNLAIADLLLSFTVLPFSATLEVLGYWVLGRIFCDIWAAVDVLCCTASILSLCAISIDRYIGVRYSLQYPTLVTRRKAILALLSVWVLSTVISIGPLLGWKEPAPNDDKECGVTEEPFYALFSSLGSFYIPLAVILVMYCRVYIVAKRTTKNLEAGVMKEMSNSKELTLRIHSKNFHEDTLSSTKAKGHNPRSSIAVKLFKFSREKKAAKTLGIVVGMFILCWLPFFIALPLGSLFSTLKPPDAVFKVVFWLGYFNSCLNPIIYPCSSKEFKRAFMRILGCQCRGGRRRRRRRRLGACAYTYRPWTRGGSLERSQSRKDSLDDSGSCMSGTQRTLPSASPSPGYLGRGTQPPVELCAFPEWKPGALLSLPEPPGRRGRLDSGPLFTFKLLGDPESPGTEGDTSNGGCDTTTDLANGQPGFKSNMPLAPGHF
T1 sequence (P23944 whole entry): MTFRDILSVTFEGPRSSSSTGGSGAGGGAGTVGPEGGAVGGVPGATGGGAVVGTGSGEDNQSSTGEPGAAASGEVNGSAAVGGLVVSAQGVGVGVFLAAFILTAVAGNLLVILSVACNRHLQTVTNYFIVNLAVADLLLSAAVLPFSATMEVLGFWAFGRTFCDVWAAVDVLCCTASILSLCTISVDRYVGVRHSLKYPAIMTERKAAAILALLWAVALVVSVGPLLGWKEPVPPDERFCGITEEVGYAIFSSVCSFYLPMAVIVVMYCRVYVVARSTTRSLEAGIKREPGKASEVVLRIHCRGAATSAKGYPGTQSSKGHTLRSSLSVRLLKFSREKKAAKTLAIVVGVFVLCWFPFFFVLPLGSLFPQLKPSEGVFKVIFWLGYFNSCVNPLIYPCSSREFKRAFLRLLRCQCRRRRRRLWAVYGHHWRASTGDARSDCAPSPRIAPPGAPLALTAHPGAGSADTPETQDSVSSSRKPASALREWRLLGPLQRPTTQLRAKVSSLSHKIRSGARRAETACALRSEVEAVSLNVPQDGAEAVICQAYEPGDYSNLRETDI
T1 sequence (P43140 whole entry): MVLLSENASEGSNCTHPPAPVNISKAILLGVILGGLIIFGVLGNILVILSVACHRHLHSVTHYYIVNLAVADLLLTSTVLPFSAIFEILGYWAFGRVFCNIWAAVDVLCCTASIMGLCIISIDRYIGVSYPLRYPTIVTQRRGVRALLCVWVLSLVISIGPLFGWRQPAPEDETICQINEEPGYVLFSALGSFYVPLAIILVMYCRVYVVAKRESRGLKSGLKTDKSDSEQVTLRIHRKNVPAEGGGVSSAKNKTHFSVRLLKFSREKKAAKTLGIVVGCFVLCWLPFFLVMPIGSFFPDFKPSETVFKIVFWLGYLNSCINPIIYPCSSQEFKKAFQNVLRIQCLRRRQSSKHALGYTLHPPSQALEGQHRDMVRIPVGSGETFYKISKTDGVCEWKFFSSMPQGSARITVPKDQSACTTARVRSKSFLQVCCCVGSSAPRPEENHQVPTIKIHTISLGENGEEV
Outline: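 Rat cerebral cortex homogenised in ice-cold 50 mM Tris-HCl (pH 7.6 at 25 °C), washed twice at 20000×g and resuspended at 10 mg wet weight/ml. Incubated with [3H]prazosin (19.5 Ci/mmol) and test compound for 30 min at 25 °C. Nonspecific binding defined with 10 µM phentolamine. GF/B filtration, scintillation counting, three-parameter logistic competition fit.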

Rattus norvegicus [20] = assay: Antiarrhythmic activity in dosed Wistar rat assessed as protection against barium chloride-induced fibrillation administered 15 mins prior to barium chloride-challenge; assay type: functional, Heart
Outline: (§4)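 Szekeres model in male Wistar rats. Activity is gradual disappearance of arrhythmia with restored sinus rhythm; protection against disturbances and death scored. Groups of 6 animals.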

Rattus norvegicus [21] = assay: Antiarrhythmic activity in Wistar rat assessed as protection against adrenaline-induced extrasystoles at 2.5 to 10 mg/kg, iv administered 15 mins prior to adrenaline-challenge; assay type: functional, organism-based; conditions: Heart; outline: as §3
Rattus norvegicus [22] = assay: Antiarrhythmic activity in barium chloride-induced Wistar rat arrhythmia model assessed as protection against mortality at 2.5 to 10 mg/kg, iv administered 15 mins prior to barium chloride-challenge; assay type: functional, organism-based; conditions: Heart; outline: as §4
Rattus norvegicus [23] = assay: Antiarrhythmic activity in Wistar rat assessed as protection against adrenaline-induced bigeminy at 2.5 to 10 mg/kg, iv administered 15 mins prior to adrenaline-challenge; assay type: functional, organism-based; conditions: Heart; outline: as §3
Rattus norvegicus [24] = assay: Antiarrhythmic activity in iv dosed Wistar rat assessed as protection against adrenaline-induced arrhythmia administered 15 mins prior to adrenaline-challenge; assay type: functional; conditions: Heart; outline: as §3
Rattus norvegicus [25] = assay: Antiarrhythmic activity in iv dosed Wistar rat assessed as protection against barium chloride-induced extrasystoles administered 15 mins prior to barium chloride-challenge; assay type: functional, Heart; outline: as §4

Row | Compound | Activity (Rattus norvegicus [1]) [ms] | Activity (Rattus norvegicus [2]) [min⁻¹] | Activity (Rattus norvegicus [3]) [ms] | Activity (Rattus norvegicus [4]) | Activity (Rattus norvegicus [5]) | Activity (Rattus norvegicus [6]) [ms] | Activity (Rattus norvegicus [7]) [min⁻¹] | Activity (Rattus norvegicus [8]) [ms] | Activity (Rattus norvegicus [9]) [ms] | Activity (Rattus norvegicus [10]) [ms] | Activity (Rattus norvegicus [11]) | Activity (Rattus norvegicus [12]) [ms] | Activity (Rattus norvegicus [13]) | Activity (Rattus norvegicus [14]) [ms] | Activity (Rattus norvegicus [15]) [min⁻¹] | Activity (Rattus norvegicus [16]) [ms] | other results
1 | COC(=O)CN1C(=O)N(CC(O)CN2CCN(c3ccccc3)CC2)C(c2ccccc2)(c2ccccc2)C1=O.Cl (racemic) | 81 | 261 | 65.2 | Non-toxic | Toxic | 74 | 246 | 97 | 72 | 22 | Toxic | 64 | Non-toxic | 26 | 272 | 33 | 
2 | CC(C)NCC(O)COc1cccc2ccccc12 (configuration not stated) |  |  |  |  |  |  |  |  |  |  |  |  |  |  |  |  | Activity (Rattus norvegicus [17]): Active; Activity (Rattus norvegicus [18]): Active
3 | CN1C(=O)N(CC(O)CN2CCN(c3ccccc3F)CC2)C(c2ccccc2)(c2ccccc2)C1=O.Cl (racemic) | 74 | 251 | 62 | Non-toxic | Toxic | 68 | 272 | 81 | 64 | 16 | Toxic | 59 | Non-toxic | 17 | 258 | 20 | Ki [19]: 564.6 nM; pKi [19]: 6.25; Activity (Rattus norvegicus [20]): >50%; Activity (Rattus norvegicus [21]): Active; Activity (Rattus norvegicus [22]): Active; Activity (Rattus norvegicus [23]): Active; ED50 (Rattus norvegicus [24]): 1.92 mg/kg; Activity (Rattus norvegicus [25]): >50%
